Experimental data published in ChEMBL document CHEMBL4017501, “Paralog Specificity Determines Subcellular Distribution, Action Mechanism, and Anticancer Activity of TRAP1 Inhibitors” (J Med Chem, 2017).

Columns and labels:
[1] = target: Heat shock protein HSP 90-alpha (Homo sapiens, UniProt P07900); test: Inhibition of FITC3-labeled PU-H71 binding to recombinant HSP90alpha (unknown origin) after 24 hrs by fluorescence polarization assay
[2] = target: T1, Heat shock protein 75 kDa, mitochondrial (Homo sapiens, UniProt Q12931); test: Inhibition of FITC3-labeled PU-H71 binding to recombinant human N-terminal His6-tagged TRAP1 (60 to 561 residues) expressed in Escherichia coli BL21(DE3) after 24 hrs by fluorescence polarization assay
T1 sequence (Q12931 whole entry): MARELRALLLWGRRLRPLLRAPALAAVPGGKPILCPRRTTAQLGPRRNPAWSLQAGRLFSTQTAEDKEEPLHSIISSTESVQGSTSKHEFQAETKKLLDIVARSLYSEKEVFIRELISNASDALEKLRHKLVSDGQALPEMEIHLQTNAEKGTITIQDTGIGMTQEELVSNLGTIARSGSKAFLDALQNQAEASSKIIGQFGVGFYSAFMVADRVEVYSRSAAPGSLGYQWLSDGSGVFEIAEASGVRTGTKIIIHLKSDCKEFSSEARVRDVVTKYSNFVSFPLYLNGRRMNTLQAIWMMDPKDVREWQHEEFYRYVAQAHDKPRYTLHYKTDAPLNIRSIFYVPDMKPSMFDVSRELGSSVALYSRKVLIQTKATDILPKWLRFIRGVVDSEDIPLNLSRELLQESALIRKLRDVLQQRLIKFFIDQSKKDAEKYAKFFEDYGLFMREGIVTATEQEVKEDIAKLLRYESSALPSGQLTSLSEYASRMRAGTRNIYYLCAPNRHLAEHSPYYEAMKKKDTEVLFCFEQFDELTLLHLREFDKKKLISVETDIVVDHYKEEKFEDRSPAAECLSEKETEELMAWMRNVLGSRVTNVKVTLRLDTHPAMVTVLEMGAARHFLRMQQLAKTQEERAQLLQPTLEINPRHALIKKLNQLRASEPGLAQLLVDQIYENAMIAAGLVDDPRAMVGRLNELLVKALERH
In short: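 Recombinant TRAP1 (100 nM) incubated with 10 nM 1-FITC3 probe and varying inhibitor concentrations for 24 h at 4 °C. Buffer: PBS-type salts with 1 mM DTT, 2 mM MgCl2, 0.1 mg/mL BSA, 0.05% NP40, pH 7.3. Polarization (mP) scaled to maximum and minimum values; mean ± SEM of two independent experiments.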

HeLa [3] = test: Induction of apoptosis in human HeLa cells assessed as late apoptotic cells at 20 uM after 24 hrs by Annexin V-FITC/propidium iodide staining based flow cytometry (reference value: 5.3%); format: functional
HeLa [4] = test: Induction of apoptosis in human HeLa cells assessed as live cells at 20 uM after 24 hrs by Annexin V-FITC/propidium iodide staining based flow cytometry (reference value: 90.1%); format: functional
PC-3 [5] = test: Induction of apoptosis in human PC3 cells assessed as necrotic cells at 20 uM after 24 hrs by Annexin V-FITC/propidium iodide staining based flow cytometry (reference value: 0.2%); format: functional
Hepatocyte = test: Cytotoxicity against mouse primary hepatocytes assessed as reduction in cell viability at 5 to 20 uM after 24 hrs by MTT assay; format: cell-based
In short: (§1)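 Corneal cells kept in corneal medium; hepatocytes isolated from 8-week-old BALB/c mice and kept in M199/EBSS with 10% FBS. Cells given a range of drug concentrations for 24 h. MTT absorbance read at 595 nm and normalized to DMSO; two independent experiments in duplicate, mean ± SEM.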

HeLa [6] = test: Induction of apoptosis in human HeLa cells assessed as necrotic cells at 20 uM after 24 hrs by Annexin V-FITC/propidium iodide staining based flow cytometry (reference value: 0.7%); format: functional
PC-3 [7] = test: Induction of apoptosis in human PC3 cells assessed as live cells at 20 uM after 24 hrs by Annexin V-FITC/propidium iodide staining based flow cytometry (reference value: 97.4%); format: functional
HeLa [8] = test: Induction of apoptosis in human HeLa cells assessed as early apoptotic cells at 20 uM after 24 hrs by Annexin V-FITC/propidium iodide staining based flow cytometry (reference value: 3.9%); format: functional
PC-3 [9] = test: Induction of apoptosis in human PC3 cells assessed as early apoptotic cells at 20 uM after 24 hrs by Annexin V-FITC/propidium iodide staining based flow cytometry (reference value: 0.7%); format: functional
[10] = Cytotoxicity against human corneal cells assessed as reduction in cell viability at 5 to 20 uM after 24 hrs by MTT assay; format: cell-based; in short: as §1
PC-3 [11] = test: Induction of apoptosis in human PC3 cells assessed as late apoptotic cells at 20 uM after 24 hrs by Annexin V-FITC/propidium iodide staining based flow cytometry (reference value: 1.5%); format: functional

SMILES: Nc1nc(Cl)c2cnn(Cc3ccc4c(c3)OCO4)c2n1
- IC50 [1]: 8.93 µM
- IC50 [2]: 6.34 µM

SMILES: CCNC(=O)c1noc(-c2cc(C(C)C)c(O)cc2O)c1-c1ccc(CN2CCOCC2)cc1 [LUMINESPIB]
- Activity (HeLa [3]): 8.6%
- Activity (HeLa [4]): 83%
- Activity (PC-3 [5]): 0.9%
- Activity (Hepatocyte): Toxic
- Activity (HeLa [6]): 0.9%
- Activity (PC-3 [7]): 93.5%
- Activity (HeLa [8]): 7.5%
- Activity (PC-3 [9]): 0.7%
- Activity [10]: Toxic
- Activity (PC-3 [11]): 5%
